Screening data (PubChem)
Shown are actives, neighbours in structure and some others; about 0.98% of the full set was active somewhere.
Statin myotox sup: suppressors of statin myotoxicity in C2C12 myotubes, primary screen, cell-based, single point, plate reader; C2C12 myotubes + simvastatin, ATP luminescence, 48 h; scaled: DMSO 0, geranylgeraniol control 100; rescue of ATP level, % at 7.49 µM; 330,000 compounds, 0.78% hits;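 active = mean ATP rescue above about 67%, or every replicate alone reaching that limit, limit read from the data, passing the limit was not always enough; inconclusive = no clear call, values can overlap the other calls; inactive = mean under the limit and some replicate under it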;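 note: myotubes were challenged with 10 µM simvastatin during compound exposure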
S100A4 MyoIIA: inhibitors of S100A4-myosin IIA peptide binding, primary screen, biochemical, fluorescence polarization, TAMRA-MyoIIA peptide | AID 652163, 2013 | 360,000 compounds, 0.14% hits | inhibition, % at 10.7 µM | Protein S100-A4 (Homo sapiens), P26447;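 active = mean inhibition of at least 70% across replicates, with every replicate also reaching that level; inconclusive = mean inhibition reaches 70% but some replicates fall short; inactive = mean inhibition below 70%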
Target sequence (P26447 whole entry, looked up): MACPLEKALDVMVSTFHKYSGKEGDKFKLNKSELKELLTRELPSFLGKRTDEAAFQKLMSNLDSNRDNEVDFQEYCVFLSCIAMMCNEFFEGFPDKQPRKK
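Compound dosing: one dose per compound; test system: human S100A4 monomer with TAMRA-labelled myosin IIA peptide; probe or stimulus: TAMRA-labelled myosin IIA heavy-chain peptide probe, 5 nM; medium: HEPES buffer with Ca2+, pH 7.2; schedule: 5 min incubation before reading; benchmarks: neutral control DMSO, positive control TFP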
Rtt109 Vps75: inhibitors of C. albicans Rtt109/Vps75 HAT, primary screen, biochemical, ThioGlo CoA-SH fluorescence, plate reader; Histone acetyltransferase RTT109 (Candida albicans (strain SC5314 / ATCC MYA-2876)), …; purified Rtt109/Vps75, 4 h; inhibition, % at 34.9 µM; 330,000 compounds, 0.16% hits;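 active = inhibition of at least 50% in every replicate; inconclusive = best replicate reaches 50% inhibition but some replicates fall short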
Target sequence (Q5AAJ8 whole entry, looked up): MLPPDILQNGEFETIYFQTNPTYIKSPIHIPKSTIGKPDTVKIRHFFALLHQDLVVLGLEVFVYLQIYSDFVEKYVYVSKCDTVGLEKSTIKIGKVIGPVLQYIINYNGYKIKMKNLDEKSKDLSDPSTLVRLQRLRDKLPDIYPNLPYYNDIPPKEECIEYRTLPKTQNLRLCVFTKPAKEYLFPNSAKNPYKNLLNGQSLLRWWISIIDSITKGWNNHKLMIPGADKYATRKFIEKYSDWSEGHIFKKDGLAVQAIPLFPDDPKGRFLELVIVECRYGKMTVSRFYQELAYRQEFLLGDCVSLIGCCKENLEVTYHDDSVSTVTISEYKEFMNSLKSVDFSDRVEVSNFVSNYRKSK
ERAP1 HTS inh: human ERAP1 aminopeptidase inhibitors, primary screen, biochemical, single point, plate reader; 340,000 compounds, 0.15% hits; Endoplasmic reticulum aminopeptidase 1 (Homo sapiens), Q9NZ08; inhibition, % at 10.7 µM; recombinant ERAP1, Leu-AMC fluorescence, 60 min;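 active = mean replicate inhibition of at least 30%, or all replicates individually reaching that 30% level; inactive = mean below 30% and not every replicate reaching it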
PGC1a acetyl inh: inhibitors of PGC1a acetylation signal, primary screen, cell-based, U2OS, AlphaScreen, inhibitor mode | inhibition, % at 15.6 µM | AlphaScreen anti-acetyl-lysine; with virally co-expressed GCN5 acetyltransferase | 350,000 compounds, 0.17% hits;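 active = every replicate shows inhibition of at least 40%; inconclusive = mean inhibition at least 40% but some replicate below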
Hits are given with their value.

Results for CCc1ccccc1N(CC)C(=O)c1cn(C)c(=O)c2cc(OC)c(OC)cc12 ?
Statin myotox sup: 94.9; Rtt109 Vps75: inactive; PGC1a acetyl inh: inactive

What do the screens show for `CC(c1nc2ccccc2c(=O)[nH]1)N1CCOCC1` (stereo not drawn)?
Statin myotox sup: inactive; S100A4 MyoIIA: inactive; Rtt109 Vps75: inactive; ERAP1 HTS inh: inactive; PGC1a acetyl inh: inactive

Results for Cc1cccc(-c2ccc([C@H]3[C@@H](CO)N4CCCCN(C(=O)c5ccc6c(c5)OCO6)C[C@@H]34)cc2)c1 ?
Statin myotox sup: 68.6; S100A4 MyoIIA: inactive; ERAP1 HTS inh: inactive; PGC1a acetyl inh: inactive

Results for CCC(C)(CC(=O)O)CC(=O)Nc1cc(C(F)(F)F)cc(C(F)(F)F)c1 (stereo not drawn) ?
Statin myotox sup: inactive; S100A4 MyoIIA: inactive; Rtt109 Vps75: inactive; ERAP1 HTS inh: inactive; PGC1a acetyl inh: 67.6

What do the screens show for `CN(c1cc2c(c3c1ccn3C)C1CCC2C1)C1CCCCC1` (stereo not drawn)?
Statin myotox sup: inactive; S100A4 MyoIIA: inactive; ERAP1 HTS inh: inactive; PGC1a acetyl inh: 78.1

What do the screens show for `COCC#Cc1cnc2c(c1)C(=O)N([C@@H](C)CO)C[C@H](C)[C@H](CN(C)C(=O)Nc1cc(F)ccc1F)O2`?
Statin myotox sup: inactive; S100A4 MyoIIA: inactive; ERAP1 HTS inh: inactive; PGC1a acetyl inh: inactive

Results for CCCC(=O)Nc1ccc2c(c1)OC[C@@H](C)N(Cc1ccncc1)C[C@H](C)[C@H](OC)CN(C)C2=O ?
Statin myotox sup: inactive; S100A4 MyoIIA: 121.0; ERAP1 HTS inh: inactive

How did O=C(C[C@H]1CC[C@@H](NC(=O)CC2CC2)[C@H](CO)O1)NCc1ccc(Cl)cc1 do in these assays?
Statin myotox sup: inactive; S100A4 MyoIIA: inactive; ERAP1 HTS inh: inactive; PGC1a acetyl inh: inactive

Results for CN1CCN(CCCNC(=O)C2CC(=O)N(C3CCCCC3)C2)CC1 (stereo not drawn) ?
Statin myotox sup: inactive; Rtt109 Vps75: inactive; PGC1a acetyl inh: inactive

What do the screens show for `COc1ccc(Cc2nnc(Nc3ccccc3)s2)cc1Br`?
Statin myotox sup: 77; S100A4 MyoIIA: inactive; Rtt109 Vps75: inactive; ERAP1 HTS inh: inactive

What do the screens show for `Cc1cc(N2CCN(c3ccccc3)CC2)n2nnnc2n1`?
Statin myotox sup: 149.3; Rtt109 Vps75: inactive; PGC1a acetyl inh: inactive

Results for COc1ccc(-c2noc(-c3ccccc3C(=O)Nc3cccnc3)n2)cc1OC ?
Statin myotox sup: inactive; Rtt109 Vps75: inactive; PGC1a acetyl inh: inactive

How did CC1CCN(Cc2cc(=O)oc3cc4c(cc23)CCCC4)CC1 do in these assays?
Statin myotox sup: inactive; S100A4 MyoIIA: inactive; Rtt109 Vps75: inactive; ERAP1 HTS inh: inactive; PGC1a acetyl inh: inactive

How did C[C@@H]1CN([C@H](C)CO)C(=O)c2cccc(NC(=O)c3ccc(-c4nccs4)cc3)c2O[C@H]1CN(C)C(=O)Nc1ccc(F)cc1 do in these assays?
Statin myotox sup: inactive; S100A4 MyoIIA: inactive; ERAP1 HTS inh: inactive; PGC1a acetyl inh: inactive

How did O=C(O)CSC1CC(=O)N(c2ccc(Cl)c(Cl)c2)C1=O (stereo not drawn) do in these assays?
Statin myotox sup: 138; Rtt109 Vps75: inactive; PGC1a acetyl inh: inactive

How did Cc1ccc(NC(=O)c2ccccc2N(C)S(C)(=O)=O)cc1C do in these assays?
Statin myotox sup: 105.9; Rtt109 Vps75: inactive; PGC1a acetyl inh: inactive

What do the screens show for `C[C@@H]1CN([C@H](C)CO)C(=O)c2cc(NS(=O)(=O)c3cccs3)ccc2O[C@@H](C)CCCCO[C@@H]1CN(C)Cc1ccc(C(F)(F)F)cc1`?
Statin myotox sup: 92; S100A4 MyoIIA: inactive; ERAP1 HTS inh: inactive; PGC1a acetyl inh: inactive

What do the screens show for `CCCCCCCCCCCCCCCC[n+]1cccc2ccccc21`?
S100A4 MyoIIA: inactive; Rtt109 Vps75: inactive; ERAP1 HTS inh: 108

How did Cn1cnc(Sc2ncnc3nc[nH]c23)c1[N+](=O)[O-] do in these assays?
Statin myotox sup: inactive; S100A4 MyoIIA: inactive; Rtt109 Vps75: inactive; ERAP1 HTS inh: 41.1; PGC1a acetyl inh: inactive

How did N#CCc1c(C#N)c(N)nc(N2CCN(C=O)CC2)c1C#N do in these assays?
S100A4 MyoIIA: inactive; Rtt109 Vps75: inactive; ERAP1 HTS inh: inactive; PGC1a acetyl inh: inactive

How did CCOc1ccc(NC(=S)Nc2ccc3nsnc3c2)cc1 do in these assays?
Rtt109 Vps75: inactive

What do the screens show for `COc1ccc(NC(=O)Nc2ccc3c(c2)C(=O)N([C@H](C)CO)C[C@H](C)[C@@H](CN(C)Cc2ccc(C(F)(F)F)cc2)OCCCC[C@H](C)O3)cc1`?
Statin myotox sup: inactive; S100A4 MyoIIA: inactive; ERAP1 HTS inh: inactive; PGC1a acetyl inh: inactive

What do the screens show for `Cc1cc(NC(=O)c2ccc(N3C(=O)CCC3=O)cc2)no1`?
Statin myotox sup: 115.2; Rtt109 Vps75: inactive; PGC1a acetyl inh: inactive

Results for CSc1nc2nc3c(c(=O)n2[nH]1)CCCC3 ?
Statin myotox sup: 119.4; Rtt109 Vps75: inactive; PGC1a acetyl inh: inactive

What do the screens show for `Cc1sc2nc(SCC(=O)NCc3ccco3)n(Cc3ccccc3)c(=O)c2c1C`?
Statin myotox sup: 114; Rtt109 Vps75: inactive; PGC1a acetyl inh: inactive

Results for CCOC(=O)c1c(N2C(=O)C=CC2=O)sc(C)c1C ?
Statin myotox sup: inactive; Rtt109 Vps75: 69; PGC1a acetyl inh: inactive

Results for CN1/C(=C\C=C(/C#N)C(=O)Nc2ccc(Cl)cc2)C(C)(C)c2ccccc21 ?
Rtt109 Vps75: inactive

What do the screens show for `COc1cc(S(=O)(=O)Nc2ccc(C)cc2)ccc1N=Cc1c(C)[nH]n(-c2ccc(C)cc2)c1=O`?
S100A4 MyoIIA: inactive; Rtt109 Vps75: inactive; ERAP1 HTS inh: inactive

Results for COc1ccc(S(=O)(=O)NCc2cccs2)cc1 ?
Statin myotox sup: inactive; Rtt109 Vps75: inactive; PGC1a acetyl inh: inactive
